Source: PubChem BioAssay (The Scripps Research Institute Molecular Screening Center)
Compounds with a hit are over-represented: about 2.3% of the library has one in this group of screens.
GSTO1 inh: inhibitors of recombinant GSTO1, primary screen, counter-screen for RBBP9 inhibitor project, biochemical, fluorescence polarization. activity-based probe fluorescence polarization. inhibition, % at 5.96 µM. 1.1% of 300,000 active;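 active = inhibition above the campaign mean inhibition plus 3 SD, cut at about 35% in these data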;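 also: 0% = GSTO1-1 with DMSO and 100% = wells lacking GSTO1-1 enzyme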
PRMT1 inh: PRMT1 methyltransferase inhibitors, primary screen, biochemical, fluorescence polarization | Protein arginine N-methyltransferase 1 (Homo sapiens), Q99873 | recombinant PRMT1, activity-based probe fluorescence polarization | inhibition, % at 2.79 µM | 1.3% of 370,000 active | AID 652257, 2013;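 active = inhibition above about 21% made by adding two undisclosed values, limit read from the data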
PAD4 inh: human PAD4 inhibitors, primary screen, biochemical, fluorescence polarization, 1536-well format | Protein-arginine deiminase type-4 (Homo sapiens), Q9UM07 | recombinant PAD4, RCA probe fluorescence polarization | 0.41% of 330,000 active | inhibition, % at 6.36 µM;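 active = percent inhibition above a cutoff equal to the mean of all tested compounds plus 3 SD, cut at about 15% in these data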;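 also: 0% = PAD4 with RCA probe and DMSO and 100% = probe without PAD4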
Target sequence (Q9UM07 whole entry, looked up): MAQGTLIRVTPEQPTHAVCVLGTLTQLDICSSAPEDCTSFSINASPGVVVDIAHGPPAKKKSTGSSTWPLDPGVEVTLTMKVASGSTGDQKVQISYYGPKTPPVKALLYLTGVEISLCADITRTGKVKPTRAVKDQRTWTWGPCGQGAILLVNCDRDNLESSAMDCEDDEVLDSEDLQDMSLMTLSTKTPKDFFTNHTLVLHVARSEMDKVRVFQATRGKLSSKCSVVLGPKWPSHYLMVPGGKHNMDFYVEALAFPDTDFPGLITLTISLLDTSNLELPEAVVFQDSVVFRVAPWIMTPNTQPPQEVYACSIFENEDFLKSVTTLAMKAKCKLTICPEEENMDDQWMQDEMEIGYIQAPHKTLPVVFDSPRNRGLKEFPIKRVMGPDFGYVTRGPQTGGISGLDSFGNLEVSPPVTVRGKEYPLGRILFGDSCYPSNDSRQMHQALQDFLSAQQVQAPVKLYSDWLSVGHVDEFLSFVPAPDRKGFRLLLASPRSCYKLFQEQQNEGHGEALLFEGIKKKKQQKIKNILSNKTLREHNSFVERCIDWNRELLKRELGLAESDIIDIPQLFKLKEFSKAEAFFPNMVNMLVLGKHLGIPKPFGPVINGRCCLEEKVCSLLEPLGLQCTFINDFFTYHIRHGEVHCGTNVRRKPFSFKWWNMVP
Fam108B counter: mouse Fam108B serine hydrolase inhibitors, primary screen, counter-screen for RBBP9 inhibitor project, biochemical, fluorescence polarization; recombinant Fam108B, FP-Rh probe fluorescence polarization; inhibition, % at 9.51 µM; 0.33% of 300,000 active;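 active = inhibition above the screen mean inhibition plus 3 SD, computed separately per campaign, cut at about 18% in these data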;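 also: inhibitors lower polarization as less probe binds the enzyme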
PME-1 inh: PME-1 inhibitors via competitive probe labeling, primary screen, biochemical, fluorescence polarization, FP-Rh probe, HTS | Protein phosphatase methylesterase 1 (Homo sapiens), Q9Y570 | recombinant PME-1 | inhibition, % at 5.9 µM | 0.53% of 320,000 active | AID 2130, 2009;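 active = inhibition above the campaign mean of all compounds plus 3 SD, cut at about 26% in these data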;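 also: competitive labeling of PME-1 active site by serine hydrolase directed probe; 0% = PME-1 with DMSO and 100% = wells lacking PME-1 enzyme; inhibitors block probe labeling so polarization falls and inhibition rises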
RBBP9 inh: human RBBP9 inhibitors, primary screen, biochemical, fluorescence polarization, FP-Rh probe, HTS | Serine hydrolase RBBP9 (Homo sapiens), O75884 | recombinant RBBP9 | inhibition, % at 7.94 µM | 0.2% of 220,000 active;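 active = inhibition above the campaign mean of all tested compounds plus 3 SD, cut at about 14% in these data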;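 also: plate controls were DMSO wells with RBBP9 for no effect and wells lacking RBBP9 protein for full effect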
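Material: RBBP9 protein. Amount: RBBP9 at 2.5 µM in dispensed solution, before mixing. Schedule: 30 min then 45 min, 25 °C. Medium: Tris buffer pH 8.0, NaCl, Pluronic. Measured by: fluorescence polarization. Measure: percent inhibition from mP, scaled between DMSO and no-protein wells. Replication: one well per compound.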
GSTO1 confirm: GSTO1 inhibitor hit confirmation, counter-screen for RBBP9 inhibitor project, biochemical, fluorescence polarization, triplicate; shares compounds with GSTO1 inh; recombinant GSTO1, probe fluorescence polarization; inhibition, % at 5.96 µM; 54% of 2,400 active;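 active = inhibition above the primary screen's cutoff, its mean inhibition plus 3 SD, cut at about 35% in these data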;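 also: loss of polarization as inhibitors block binding of rhodamine sulfonate ester activity probe; 0% = GSTO1 with DMSO and 100% = wells lacking GSTO1 enzyme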
GSTO1 recomb ABPP: inhibitors of purified human GSTO1, late-stage follow-up, biochemical, gel ABPP, SE-Rh probe, percent inhibition. shares compounds with GSTO1 inh. recombinant GSTO1, gel ABPP SE-Rh probe fluorescence. 30% of 130 active. inhibition, % at 1 µM;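 active = inhibition of the enzyme GSTO1 above about 75%, limit read from the data; inactive = inhibition below that limit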
* hit, by the source's call; x = not tested or not shown.

SMILES | GSTO1 inh | PRMT1 inh | PAD4 inh | Fam108B counter | PME-1 inh | RBBP9 inh | GSTO1 confirm | others
Nc1cc(-c2ccncc2)c[nH]c1=O | 42* | 24* | 0 | -3 | -6 | 0 | 7
CC(=O)N1CCc2cc(S(=O)(=O)NCCC(=O)N3CCN(Cc4ccccc4)CC3)ccc21 | 9 | 1 | -3 | -5 | -5 | -6 | x
CN(C)c1cccc2c1c(NS(=O)(=O)c1cn(C)cn1)nn2C | 54* | 0 | -2 | 1 | 1 | x | 5
COc1ccc(C2NC(=O)CCC2[N+](=O)[O-])c(OC)c1 (centres undefined) | 3 | -4 | 0 | -2 | -1 | x | x
O=c1cc2oc3cc(O)c(O)cc3c(-c3ccccc3[N+](=O)[O-])c-2cc1O | 50* | 17 | -3 | 9 | -3 | x | 41*
O=C(c1ccccc1)c1ccc(CN2C(=O)c3ccccc3C2=O)o1 | -1 | 5 | -2 | 0 | 7 | -5 | x
c1cc(N2CCCCC2)nc(N2CCCCC2)n1 | x | 4 | x | x | x | x | x
S=C(NCc1ccccc1)N1CCCCC1 | 4 | -3 | 1 | 0 | 0 | -7 | x
Cc1cc(N=Cc2c(O)ccc3cc(Br)ccc23)no1 | 46* | 4 | -5 | 3 | 5 | -2 | 23
CCS(=O)(=O)c1ncc(Cl)c(C(=O)Nc2ccc(C)cc2)n1 | -6 | 3 | -3 | -4 | -6 | x | x
COc1ccccc1OCCNC(=O)c1ccc(C(C)(C)C)cc1 | 4 | -2 | 1 | 2 | -1 | x | x
CCc1ccc(OCC(=O)NC(NC(=S)Nc2ccccc2)C(Cl)(Cl)Cl)cc1 (centres undefined) | -3 | 2 | 2 | -6 | -20 | -8 | x
Cc1cccc[n+]1C1C(c2ccc([N+](=O)[O-])cc2)C(C#N)=C(C(=C=[N-])C#N)NC1(O)C1CC1 (centres undefined) | 40* | 6 | 9 | 13 | 10 | 10 | 48*
O=C(O)/C(=C\c1cccc([N+](=O)[O-])c1)c1ccc(S(=O)(=O)N2CCCCC2)s1 | 10 | 5 | 0 | 3 | 2 | -11 | x
Cc1ccc(CCNC(=O)Cn2ncc3c([nH]c4ccccc43)c2=O)cc1 | 13 | -1 | 0 | -2 | -12 | x | x
O=C1C=C(O)c2c(O)cccc2C1=O | 38* | x | 2 | 6 | 7 | x | 32
C=CCNc1nc2c3ccccc3n(C(C)=O)c2s1 | 12 | 13 | 4 | 2 | 1 | -6 | x
Nn1cc(-c2ccccc2)nc1SCC(=O)Nc1cccc(S(N)(=O)=O)c1 | 10 | 3 | 2 | -5 | 2 | -6 | x
COc1ccccc1CCNC(=O)C1CCC(=O)N(C2CC2)C1 (centres undefined) | 5 | 0 | -4 | 4 | -7 | x | x
Oc1cc(O)c2c(c1)O[C@H](c1ccc(O)c(O)c1)[C@H](O)C2 | 40* | 8 | -2 | 1 | 2 | x | 7
CCOC(=O)C1CCN(C2=C(NS(=O)(=O)c3ccc(Br)cc3)C(=O)c3ccccc3C2=O)CC1 | 45* | 7 | -5 | 3 | 19 | x | 14
Cc1onc(-c2ccccc2Cl)c1C(=O)NCc1cccnc1 | 4 | -1 | 5 | -2 | -7 | -10 | x
COc1cc(/C=C2\SC(N)=NC2=O)cc(Br)c1O | 61* | -6 | -6 | 1 | 0 | x | 66*
Cc1ccc(C2CC(c3cccs3)=NN2C(=O)CCl)cc1 (centres undefined) | 87* | -5 | 7 | 4 | 14 | x | 97*
O=C(CSc1n[nH]c(=O)[nH]c1=O)Nc1ccc2c(c1)C(=O)c1ccccc1C2=O | 61* | 5 | 1 | 12 | 8 | -8 | 78*
SMILES | GSTO1 inh | PRMT1 inh | PAD4 inh | Fam108B counter | PME-1 inh | RBBP9 inh | GSTO1 confirm | others
C[C@H]1Cn2cnc(C(=O)NCc3ccc(CNC(=O)OC(C)(C)C)cc3)c2C(=O)N1 | x | -5 | x | x | x | x | x
Oc1ccc(NCc2cccc(OCc3ccccc3)c2)cc1 | 82* | 17 | 6 | 4 | 21 | 4 | 6
CNC(=O)COC(=O)c1cc(-c2ccco2)nc2ccccc12 | 40* | 12 | 4 | 4 | -3 | 4 | 9
COc1ccc(NC(=S)Nc2ncccc2C)c(OC)c1 | -1 | 2 | 1 | 3 | 2 | -8 | x
CC(C)(C)[C@H]1C=C(C(=O)NC2CC2)O[C@@H](OCc2ccc(CO)cc2)C1 | 5 | 0 | -4 | 0 | 5 | -6 | x
CC1(OC(=O)C2CCCC2)C(=O)C=C2C=C(c3ccsc3)N(C3CC3)C=C2C1=O (centres undefined) | 47* | 7 | 7 | 5 | 9 | x | 4
Oc1ccc(/C=N/N2CCCCC2)cc1O | 40* | -2 | 3 | 1 | -4 | x | 8
CCc1ccc(S(=O)(=O)Nc2ccc(O)c3ccccc23)cc1 | 53* | 6 | 12 | 4 | 13 | x | 2
O=C(COc1ccccc1)N1CCN(C(=O)c2cccs2)CC1 | 13 | 1 | -1 | -1 | 0 | -8 | x
C=CCNC(=O)COc1ccc(Br)cc1Cl | 66* | 0 | -1 | 4 | 1 | -4 | 5
Clc1cccc(Cl)c1/C=N\Nc1nccs1 | 0 | 1 | 0 | 0 | -2 | -1 | x
O=C(Cn1nc(-c2ccccc2)c2ccccc2c1=O)Nc1ccc(F)cc1 | 5 | -8 | 6 | -2 | 0 | -5 | x
COc1ccc(/C=C/C(=O)c2ccc(OC)cc2OC)cc1 | -9 | 0 | 0 | -2 | -6 | -5 | x
CCn1cc(C(=O)N2CCN(c3ccc(F)cc3)CC2)c(=O)c2ccc(C)nc21 | x | -1 | x | x | x | x | x
